In ChEMBL document CHEMBL1157421, “Tenacigenin B derivatives reverse P-glycoprotein-mediated multidrug resistance inHepG2/Dox cells” (J Nat Prod, 2008):
pIC50: −log10 of the molar value.

Key:
HepG2 [1] = assay: Growth inhibition of human HepG2 cells after 72 hrs by SRB assay; format: functional, cell-based; conditions: HepG2, 72 h
Procedure, shortened: (§1)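 SRB growth assay giving IC50 values from at least three repeat experiments, reported as mean ± SD. HepG2/Dox is a doxorubicin-selected Pgp-overexpressing subline kept in 1.2 µM doxorubicin and grown drug-free for at least 7 days before use. Both lines grown in RPMI 1640 with 10% FBS at 37 °C, 5% CO2.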

[2] = Growth inhibition of multidrug resistant human HepG2/Dox cells after 72 hrs by SRB assay; format: functional, cell-based; procedure, shortened: as §1
HepG2/Dox [3] = assay: Reversal of P-glycoprotein-mediated multidrug resistance in human HepG2/Dox cells assessed as increase in sensitivity at 19.6 uM in presence of paclitaxel; format: cell-based
Procedure, shortened: (§2)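 Resistance reversal by SRB assay. IC50s of doxorubicin, vinblastine, puromycin or paclitaxel were measured with or without modulator, with modulator alone as negative control and verapamil as positive control. Fold sensitization is the ratio of drug IC50 without modulator to drug IC50 with it. HepG2/Dox cells were kept drug-free for at least 7 days before use. Assays were run at least three times (mean ± SD).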

HepG2/Dox [4] = assay: Reversal of P-glycoprotein-mediated multidrug resistance in human HepG2/Dox cells assessed as increase in sensitivity at 19.6 uM in presence of vinblastine; format: cell-based; procedure, shortened: as §2
HepG2 [5] = assay: Growth inhibition of doxorubicin-sensitive human HepG2 cells at 80 uM; format: functional
Procedure, shortened: (§3)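 SRB growth assay. HepG2 and HepG2/Dox cells were grown in RPMI 1640 with 10% FBS at 37 °C and 5% CO2; resistant cells were kept drug-free for at least 7 days before use. IC50 was taken from the SRB assay, with at least three repeats, reported as mean ± SD.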

HepG2/Dox [6] = assay: Reversal of P-glycoprotein-mediated multidrug resistance in human HepG2/Dox cells assessed as increase in sensitivity at 39.2 uM in presence of vinblastine; format: cell-based; procedure, shortened: as §2
HepG2/Dox [7] = assay: Reversal of P-glycoprotein-mediated multidrug resistance in human HepG2/Dox cells assessed as increase in sensitivity at 39.2 uM in presence of puromycin; format: cell-based; procedure, shortened: as §2
HepG2 [8] = assay: Reversal of P-glycoprotein-mediated drug resistance in human HepG2 cells assessed as increase in sensitivity at 39.2 uM in presence of vinblastine; format: cell-based; procedure, shortened: as §2
HepG2/Dox [9] = assay: Reversal of P-glycoprotein-mediated multidrug resistance in human HepG2/Dox cells assessed as increase in sensitivity at 19.6 uM in presence of doxorubicin; format: cell-based; procedure, shortened: as §2
HepG2 [10] = assay: Reversal of P-glycoprotein-mediated drug resistance in human HepG2 cells assessed as increase in sensitivity at 39.2 uM in presence of doxorubicin; format: cell-based; procedure, shortened: as §2
HepG2/Dox [11] = assay: Reversal of P-glycoprotein-mediated multidrug resistance in human HepG2/Dox cells assessed as increase in sensitivity at 19.6 uM in presence of puromycin; format: cell-based; procedure, shortened: as §2
[12] = Growth inhibition of multidrug resistant human HepG2/Dox cells at 80 uM; format: functional; procedure, shortened: as §3
HepG2/Dox [13] = assay: Reversal of P-glycoprotein-mediated multidrug resistance in human HepG2/Dox cells assessed as increase in sensitivity at 39.2 uM in presence of doxorubicin; format: cell-based; procedure, shortened: as §2
HepG2 [14] = assay: Reversal of P-glycoprotein-mediated drug resistance in human HepG2 cells assessed as increase in sensitivity at 39.2 uM in presence of paclitaxel; format: cell-based; procedure, shortened: as §2
HepG2/Dox [15] = assay: Reversal of P-glycoprotein-mediated multidrug resistance in human HepG2/Dox cells assessed as increase in sensitivity at 39.2 uM in presence of paclitaxel; format: cell-based; procedure, shortened: as §2
HepG2 [16] = assay: Reversal of P-glycoprotein-mediated drug resistance in human HepG2 cells assessed as increase in sensitivity at 39.2 uM in presence of puromycin; format: cell-based; procedure, shortened: as §2
[17] = Cell cycle arrest in multidrug resistant human HepG2/Dox cells assessed as accumulation in S phase at 1 uM; format: functional, cell-based
Procedure, shortened: (§4)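 Flow-cytometric cell-cycle profiling. About 2 × 10^5 cells were seeded per dish and left overnight, then exposed to medium with or without drug for 48 h. Cells were fixed in 70% EtOH at -20 °C overnight and treated with RNase A (100 µg/mL, 37 °C, 30 min). They were then stained with propidium iodide (40 µg/mL final) at room temperature for 5-10 min and read on a FACSCalibur.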

[18] = Cell cycle arrest in multidrug resistant human HepG2/Dox cells assessed as accumulation in G2/M phase at 50 uM; format: functional, cell-based; procedure, shortened: as §4
[19] = Cell cycle arrest in multidrug resistant human HepG2/Dox cells assessed as accumulation in S phase at 50 uM; format: functional, cell-based; procedure, shortened: as §4
[20] = Cell cycle arrest in multidrug resistant human HepG2/Dox cells assessed as accumulation in subG1 phase at 50 uM; format: functional, cell-based; procedure, shortened: as §4
HepG2 [21] = assay: Cell cycle arrest in human HepG2 cells assessed as accumulation in S phase at 0.2 uM; format: functional
Procedure, shortened: (§5)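 Cells seeded at about 2 × 10^5 per dish and left overnight, then exposed to drug for 48 h. Collected, washed in PBS, fixed in 70% EtOH at -20 °C overnight, treated with RNase A (100 µg/mL) at 37 °C for 30 min, stained with propidium iodide (40 µg/mL final) at room temperature, and phase distribution read by flow cytometry.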

[22] = Cell cycle arrest in multidrug resistant human HepG2/Dox cells assessed as accumulation in subG1 phase at 1 uM; format: functional, cell-based; procedure, shortened: as §4
[23] = Cell cycle arrest in multidrug resistant human HepG2/Dox cells assessed as accumulation in G0/G1 phase at 1 uM; format: functional, cell-based; procedure, shortened: as §4
[24] = Cell cycle arrest in multidrug resistant human HepG2/Dox cells assessed as accumulation in G0/G1 phase at 50 uM; format: functional, cell-based; procedure, shortened: as §4
[25] = Cell cycle arrest in multidrug resistant human HepG2/Dox cells assessed as accumulation in S phase at 10 uM; format: functional, cell-based; procedure, shortened: as §4
HepG2 [26] = assay: Cell cycle arrest in human HepG2 cells assessed as accumulation in G0/G1 phase at 0.2 uM; format: functional; procedure, shortened: as §5
[27] = Cell cycle arrest in multidrug resistant human HepG2/Dox cells assessed as accumulation in G0/G1 phase at 10 uM; format: functional, cell-based; procedure, shortened: as §4
[28] = Cell cycle arrest in multidrug resistant human HepG2/Dox cells assessed as accumulation in G2/M phase at 10 uM; format: functional, cell-based; procedure, shortened: as §4
[29] = Cell cycle arrest in multidrug resistant human HepG2/Dox cells assessed as accumulation in subG1 phase at 10 uM; format: functional, cell-based; procedure, shortened: as §4
HepG2 [30] = assay: Cell cycle arrest in human HepG2 cells assessed as accumulation in subG1 phase at 0.2 uM; format: functional; procedure, shortened: as §5
HepG2 [31] = assay: Cell cycle arrest in human HepG2 cells assessed as accumulation in G2/M phase at 0.2 uM; format: functional; procedure, shortened: as §5
[32] = Cell cycle arrest in multidrug resistant human HepG2/Dox cells assessed as accumulation in G2/M phase at 1 uM; format: functional, cell-based; procedure, shortened: as §4

With `CC(=O)O[C@H]1C(=O)[C@@]2(C)[C@H]([C@H](OC(=O)c3ccccc3)[C@]3(O)C[C@H](OC(=O)[C@H](O)[C@@H](NC(=O)c4ccccc4)c4ccccc4)C(C)=C1C3(C)C)[C@]1(OC(C)=O)CO[C@@H]1C[C@@H]2O` [PACLITAXEL] as the compound, how does the pIC50 (HepG2 [1]) read?
The pIC50 was 8.23.

What about the pIC50 [2] of the same compound?
The pIC50 was 5.85.

With `CC(=O)O[C@@H]1[C@@H](OC(=O)c2ccccc2)[C@@H]2[C@@]3(C)CC[C@H](O)C[C@@H]3CC[C@]23O[C@@]32CC[C@@H](C(C)=O)[C@@]12C` [11ALPHA-O-BENZOYL-12BETA-O-ACETYLTENACIGENIN B] as the compound, how does the Ratio IC50 (HepG2/Dox [3]) read?
The Ratio IC50 was 42.4.

What about the Ratio IC50 (HepG2/Dox [4]) of the same compound?
The Ratio IC50 was 13.

What about the inhibition at 80 µM (HepG2 [5]) of the same compound?
Its inhibition at 80 µM is 50%.

What about the Ratio IC50 (HepG2/Dox [6]) of the same compound?
Its Ratio IC50 is 53.1.

What about the Ratio IC50 (HepG2/Dox [7]) of the same compound?
Its Ratio IC50 is 15.5.

What about the Ratio IC50 (HepG2 [8]) of the same compound?
The Ratio IC50 was 0.9.

What about the Ratio IC50 (HepG2/Dox [9]) of the same compound?
The Ratio IC50 was 10.1.

What about the Ratio IC50 (HepG2 [10]) of the same compound?
Its Ratio IC50 is 1.2.

What about the Ratio IC50 (HepG2/Dox [11]) of the same compound?
The Ratio IC50 was 8.1.

What about the inhibition at 80 µM [12] of the same compound?
The inhibition at 80 µM was 50%.

What about the Ratio IC50 (HepG2/Dox [13]) of the same compound?
The Ratio IC50 was 15.6.

And the Ratio IC50 (HepG2 [14])?
The Ratio IC50 was 1.

And the Ratio IC50 (HepG2/Dox [15])?
The Ratio IC50 was 326.

And the Ratio IC50 (HepG2 [16])?
Its Ratio IC50 is 1.

With `COc1ccc(C[C@H](N)C(=O)N[C@H]2[C@@H](O)[C@H](n3cnc4c(N(C)C)ncnc43)O[C@@H]2CO)cc1` [PUROMYCIN] as the compound, how does the pIC50 (HepG2 [1]) read?
The pIC50 was 6.68.

What about the pIC50 [2] of the same compound?
Its pIC50 is 4.69.

Which Activity [17] does the source give for `COc1cccc2c1C(=O)c1c(O)c3c(c(O)c1C2=O)C[C@@](O)(C(=O)CO)C[C@@H]3O[C@H]1C[C@H](N)[C@H](O)[C@H](C)O1` [DOXORUBICIN] here?
Its Activity is 7.7%.

What about the Activity [18] of the same compound?
Its Activity is 73.4%.

What about the Activity [19] of the same compound?
Its Activity is 5.6%.

What about the Activity [20] of the same compound?
The Activity was 4.9%.

And the Activity (HepG2 [21])?
The Activity was 8.9%.

What about the Activity [22] of the same compound?
The Activity was 2.4%.

What about the Activity [23] of the same compound?
Its Activity is 51.3%.

And the Activity [24]?
The Activity was 12%.

And the Activity [25]?
Its Activity is 6.9%.

What about the pIC50 (HepG2 [1]) of the same compound?
The pIC50 was 6.77.

And the Activity (HepG2 [26])?
Its Activity is 4.9%.

And the Activity [27]?
Its Activity is 24.8%.

What about the Activity [28] of the same compound?
Its Activity is 60.8%.

What about the Activity [29] of the same compound?
The Activity was 3.4%.

What about the Activity (HepG2 [30]) of the same compound?
The Activity was 0.9%.

And the pIC50 [2]?
The pIC50 was 5.07.

What about the Activity (HepG2 [31]) of the same compound?
The Activity was 76.6%.

And the Activity [32]?
The Activity was 33.5%.

With `CC[C@]1(O)C[C@@H]2CN(CCc3c([nH]c4ccccc34)[C@@](C(=O)OC)(c3cc4c(cc3OC)N(C)[C@H]3[C@@](O)(C(=O)OC)[C@H](OC(C)=O)[C@]5(CC)C=CCN6CC[C@]43[C@@H]65)C2)C1` [VINBLASTINE] as the compound, how does the pIC50 (HepG2 [1]) read?
Its pIC50 is 9.59.

What about the pIC50 [2] of the same compound?
The pIC50 was 6.59.
